Reference: ChEMBL document CHEMBL1149106, “Design, synthesis, and evaluation of aza-peptide epoxides as selective and potent inhibitors of caspases-1, -3, -6, and -8” (J Med Chem, 2004)
Calls of active or inactive are those of the source. No cut-off for these calls is given here.

How the values were obtained:
[1] = molecular target: T1, Caspase-3 (Homo sapiens) (UniProt P42574); assay: Second-order inhibition rate of caspase-3 was determined by progress curve method
T1 sequence (whole entry): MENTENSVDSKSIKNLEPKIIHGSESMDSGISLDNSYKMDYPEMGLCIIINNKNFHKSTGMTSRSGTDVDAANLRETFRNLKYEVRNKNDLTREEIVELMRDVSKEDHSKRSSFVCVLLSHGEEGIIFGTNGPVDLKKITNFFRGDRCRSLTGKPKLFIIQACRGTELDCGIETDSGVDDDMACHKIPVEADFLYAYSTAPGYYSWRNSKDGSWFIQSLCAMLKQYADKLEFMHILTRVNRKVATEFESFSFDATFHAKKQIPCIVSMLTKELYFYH
In short: (§1)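 Caspases-3, -6 and -8 were assayed in 50 mM HEPES, 100 mM NaCl, 0.1% (w/v) CHAPS, 10% (w/v) sucrose and 10 mM DTT, pH 7.4. Substrate: Cbz-DEVD-AFC or Cbz-DEVD-AMC.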

[2] = molecular target: T2, Caspase-6 (Homo sapiens) (UniProt P55212); assay: Second-order inhibition rate of caspase-6 was determined by progress curve method; in short: as §1
T2 sequence (whole entry): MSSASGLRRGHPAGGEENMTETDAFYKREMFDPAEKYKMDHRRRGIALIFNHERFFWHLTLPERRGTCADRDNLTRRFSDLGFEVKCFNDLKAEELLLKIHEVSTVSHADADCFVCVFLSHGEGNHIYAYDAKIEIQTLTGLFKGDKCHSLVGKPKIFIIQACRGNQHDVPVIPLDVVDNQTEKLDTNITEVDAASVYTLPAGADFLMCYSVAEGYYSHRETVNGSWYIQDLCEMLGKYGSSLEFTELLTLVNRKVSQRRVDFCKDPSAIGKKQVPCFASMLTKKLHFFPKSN

[3] = molecular target: T3, Caspase-1 (Homo sapiens) (UniProt P29466); assay: Second-order inhibition rate of caspase-1 was determined by progress curve method
T3 sequence (whole entry): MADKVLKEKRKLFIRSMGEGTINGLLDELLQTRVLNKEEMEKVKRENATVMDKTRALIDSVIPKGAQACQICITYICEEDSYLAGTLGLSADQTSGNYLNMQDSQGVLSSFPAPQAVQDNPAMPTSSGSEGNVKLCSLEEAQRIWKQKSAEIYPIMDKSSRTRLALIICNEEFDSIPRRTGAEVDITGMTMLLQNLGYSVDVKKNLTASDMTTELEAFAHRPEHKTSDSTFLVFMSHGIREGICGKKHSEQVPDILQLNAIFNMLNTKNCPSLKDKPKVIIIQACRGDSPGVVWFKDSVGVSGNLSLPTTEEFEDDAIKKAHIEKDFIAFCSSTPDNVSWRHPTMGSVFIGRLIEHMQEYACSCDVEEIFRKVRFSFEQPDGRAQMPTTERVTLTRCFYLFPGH
In short: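 Caspase-1 assay buffer: 100 mM HEPES, 0.5 mM EDTA, 20% (v/v) glycerol, 5 mM DTT, pH 7.5. Substrate: Ac-YVAD-AMC.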

[4] = molecular target: Caspase-8 (Homo sapiens) (UniProt Q14790); assay: Second-order inhibition rate of caspase-8 was determined by progress curve method; in short: as §1
[5] = molecular target: T1, Caspase-3 (Homo sapiens); assay: Second-order inhibition rate of caspase-3 was determined by progress curve method; No inhibition; in short: as §1
[6] = molecular target: T2, Caspase-6 (Homo sapiens); assay: Second-order inhibition rate of caspase-6 was determined by progress curve method; No inhibition; in short: as §1
[7] = molecular target: Caspase-8 (Homo sapiens) (UniProt Q14790); assay: Second-order inhibition rate of caspase-8 was determined by progress curve method; No inhibition; in short: as §1

Caspase-8 (Homo sapiens), sequence (Q14790 217-374 limits assumed): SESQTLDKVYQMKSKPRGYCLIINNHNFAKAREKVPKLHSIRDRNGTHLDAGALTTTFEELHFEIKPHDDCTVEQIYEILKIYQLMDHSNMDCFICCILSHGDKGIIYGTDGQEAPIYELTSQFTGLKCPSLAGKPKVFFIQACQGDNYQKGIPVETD
Caspase-8 (Homo sapiens), sequence (Q14790 385-479 limits assumed): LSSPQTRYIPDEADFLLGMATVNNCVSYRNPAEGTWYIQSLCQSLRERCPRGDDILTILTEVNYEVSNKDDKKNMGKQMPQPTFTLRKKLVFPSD

Structure (SMILES)	k2 [1]	k2 [2]	k2 [3]	k2 [4]	k2 [5]	k2 [6]	k2 [7]
CC(C)[C@H](NC(=O)CCc1ccccc1)C(=O)N[C@@H](C)C(=O)NN(CC(=O)O)C(=O)[C@H]1O[C@@H]1C(=O)NCc1ccccc1	1610 M⁻¹ s⁻¹	155 M⁻¹ s⁻¹	65900 M⁻¹ s⁻¹	9360 M⁻¹ s⁻¹	–	–	–
CC[C@H](C)[C@H](NC(=O)OCc1ccccc1)C(=O)N[C@@H](CCC(=O)O)C(=O)N[C@H](C(=O)NN(CC(=O)O)C(=O)[C@H]1O[C@@H]1C(=O)OCc1ccccc1)[C@@H](C)O	9500 M⁻¹ s⁻¹	86200 M⁻¹ s⁻¹	45800 M⁻¹ s⁻¹	58500 M⁻¹ s⁻¹	–	–	–
CC[C@H](C)[C@H](NC(=O)OCc1ccccc1)C(=O)N[C@@H](CCC(=O)O)C(=O)N[C@H](C(=O)NN(CC(=O)O)C(=O)[C@@H]1O[C@H]1C(=O)NCc1ccccc1)[C@@H](C)O	6500 M⁻¹ s⁻¹	60100 M⁻¹ s⁻¹	18100 M⁻¹ s⁻¹	6500 M⁻¹ s⁻¹	–	–	–
CC(C)C[C@H](NC(=O)OCc1ccccc1)C(=O)NC(CCC(=O)O)C(=O)N[C@H](C(=O)NN(CC(=O)O)C(=O)[C@H]1O[C@@H]1C(=O)N[C@@H](C)C(=O)NCc1ccccc1)[C@@H](C)O (some centres undefined)	1280 M⁻¹ s⁻¹	6660 M⁻¹ s⁻¹	–	44800 M⁻¹ s⁻¹	–	–	–
CC(C)[C@H](NC(=O)CCc1ccccc1)C(=O)N[C@@H](C)C(=O)NN(CC(=O)O)C(=O)[C@H]1O[C@@H]1C(=O)N[C@@H](C)C(=O)NCc1ccccc1	260 M⁻¹ s⁻¹	25 M⁻¹ s⁻¹	13400 M⁻¹ s⁻¹	140 M⁻¹ s⁻¹	–	–	–
CC(C)[C@H](NC(=O)C(CCC(=O)O)NC(=O)[C@H](CC(=O)O)NC(=O)OCc1ccccc1)C(=O)NN(CC(=O)O)C(=O)[C@H]1O[C@@H]1C(=O)NCc1ccccc1 (some centres undefined)	1.09e+06 M⁻¹ s⁻¹	6000 M⁻¹ s⁻¹	25400 M⁻¹ s⁻¹	84400 M⁻¹ s⁻¹	–	–	–
CC[C@H](C)[C@H](NC(=O)OCc1ccccc1)C(=O)N[C@@H](CCC(=O)O)C(=O)N[C@H](C(=O)NN(CC(=O)O)C(=O)[C@@H]1O[C@H]1C(=O)N[C@@H](C)C(=O)NCc1ccccc1)[C@@H](C)O	3050 M⁻¹ s⁻¹	38200 M⁻¹ s⁻¹	–	56000 M⁻¹ s⁻¹	–	–	–
CC(C)C[C@H](NC(=O)[C@H]1O[C@@H]1C(=O)N(CC(=O)O)NC(=O)[C@H](C)NC(=O)[C@@H](NC(=O)CCc1ccccc1)C(C)C)C(N)=O	420 M⁻¹ s⁻¹	71 M⁻¹ s⁻¹	26100 M⁻¹ s⁻¹	315 M⁻¹ s⁻¹	–	–	–
CC(C)[C@H](NC(=O)[C@H](CCC(=O)O)NC(=O)OCc1ccccc1)C(=O)NN(CC(=O)O)C(=O)[C@@H]1O[C@H]1C(=O)N[C@@H](Cc1ccccc1)C(N)=O	470 M⁻¹ s⁻¹	25 M⁻¹ s⁻¹	1040 M⁻¹ s⁻¹	–	–	–	–
CC(C)[C@H](NC(=O)CCc1ccccc1)C(=O)N[C@@H](C)C(=O)NN(CC(=O)O)C(=O)[C@H]1O[C@@H]1C(=O)N[C@@H](Cc1ccc(O)cc1)C(N)=O	87 M⁻¹ s⁻¹	11 M⁻¹ s⁻¹	3250 M⁻¹ s⁻¹	125 M⁻¹ s⁻¹	–	–	–
CC(C)[C@H](NC(=O)CCc1ccccc1)C(=O)N[C@@H](C)C(=O)NN(CC(=O)O)C(=O)[C@H]1O[C@@H]1C(=O)N[C@@H](Cc1ccccc1)C(N)=O	625 M⁻¹ s⁻¹	65 M⁻¹ s⁻¹	32700 M⁻¹ s⁻¹	390 M⁻¹ s⁻¹	–	–	–
CC(C)[C@H](NC(=O)CCc1ccccc1)C(=O)N[C@@H](C)C(=O)NN(CC(=O)O)C(=O)[C@H]1O[C@@H]1C(=O)NCCc1ccccc1	1110 M⁻¹ s⁻¹	130 M⁻¹ s⁻¹	17100 M⁻¹ s⁻¹	10100 M⁻¹ s⁻¹	–	–	–
CC(C)[C@H](NC(=O)CCc1ccccc1)C(=O)N[C@@H](C)C(=O)NN(CC(=O)O)C(=O)[C@H]1O[C@@H]1C(=O)NCC(O)c1ccccc1 (some centres undefined)	510 M⁻¹ s⁻¹	63 M⁻¹ s⁻¹	12200 M⁻¹ s⁻¹	4090 M⁻¹ s⁻¹	–	–	–
CC(C)C[C@H](NC(=O)OCc1ccccc1)C(=O)NC(CCC(=O)O)C(=O)N[C@H](C(=O)NN(CC(=O)O)C(=O)[C@H]1O[C@@H]1C(=O)NCCc1ccccc1)[C@@H](C)O (some centres undefined)	2550 M⁻¹ s⁻¹	10000 M⁻¹ s⁻¹	–	53300 M⁻¹ s⁻¹	–	–	–
CC(C)[C@H](NC(=O)C(CCC(=O)O)NC(=O)[C@H](CC(=O)O)NC(=O)OCc1ccccc1)C(=O)NN(CC(=O)O)C(=O)[C@H]1O[C@@H]1C(=O)N[C@@H](Cc1ccccc1)C(N)=O (some centres undefined)	722000 M⁻¹ s⁻¹	6140 M⁻¹ s⁻¹	9250 M⁻¹ s⁻¹	29600 M⁻¹ s⁻¹	–	–	–
CC(C)C[C@H](NC(=O)OCc1ccccc1)C(=O)NC(CCC(=O)O)C(=O)N[C@H](C(=O)NN(CC(=O)O)C(=O)[C@H]1O[C@@H]1C(=O)OCc1ccccc1)[C@@H](C)O (some centres undefined)	3520 M⁻¹ s⁻¹	10300 M⁻¹ s⁻¹	43500 M⁻¹ s⁻¹	72700 M⁻¹ s⁻¹	–	–	–

Continued, values first:

k2 [1]	k2 [2]	k2 [3]	k2 [4]	k2 [5]	k2 [6]	k2 [7]	Structure (SMILES)
–	15 M⁻¹ s⁻¹	1860 M⁻¹ s⁻¹	185 M⁻¹ s⁻¹	inactive	–	–	CC(C)[C@H](NC(=O)CCc1ccccc1)C(=O)N[C@@H](C)C(=O)NN(CC(=O)O)C(=O)[C@@H]1O[C@H]1C(=O)OCc1ccccc1
27300 M⁻¹ s⁻¹	3130 M⁻¹ s⁻¹	41100 M⁻¹ s⁻¹	72700 M⁻¹ s⁻¹	–	–	–	CC(C)[C@H](NC(=O)[C@H](CCC(=O)O)NC(=O)OCc1ccccc1)C(=O)NN(CC(=O)O)C(=O)[C@H]1O[C@@H]1C(=O)NCCc1ccccc1
1910 M⁻¹ s⁻¹	142 M⁻¹ s⁻¹	–	6050 M⁻¹ s⁻¹	–	–	–	CCNC(=O)[C@H]1O[C@@H]1C(=O)N(CC(=O)O)NC(=O)[C@H](C)NC(=O)[C@@H](NC(=O)CCc1ccccc1)C(C)C
2110 M⁻¹ s⁻¹	240 M⁻¹ s⁻¹	56600 M⁻¹ s⁻¹	3780 M⁻¹ s⁻¹	–	–	–	CC(C)[C@H](NC(=O)CCc1ccccc1)C(=O)N[C@@H](C)C(=O)NN(CC(=O)O)C(=O)[C@H]1O[C@@H]1C(=O)OCCc1ccccc1
3110 M⁻¹ s⁻¹	45400 M⁻¹ s⁻¹	13000 M⁻¹ s⁻¹	4560 M⁻¹ s⁻¹	–	–	–	CC[C@H](C)[C@H](NC(=O)OCc1ccccc1)C(=O)N[C@@H](CCC(=O)O)C(=O)N[C@H](C(=O)NN(CC(=O)O)C(=O)[C@@H]1O[C@H]1C(=O)OCc1ccccc1)[C@@H](C)O
145 M⁻¹ s⁻¹	–	–	–	–	inactive	inactive	CC(C)[C@H](NC(=O)OCc1ccccc1)C(=O)NN(CC(=O)O)C(=O)[C@H]1O[C@@H]1c1ccc(Cl)cc1
1.91e+06 M⁻¹ s⁻¹	12700 M⁻¹ s⁻¹	54700 M⁻¹ s⁻¹	188000 M⁻¹ s⁻¹	–	–	–	CC(C)[C@H](NC(=O)C(CCC(=O)O)NC(=O)[C@H](CC(=O)O)NC(=O)OCc1ccccc1)C(=O)NN(CC(=O)O)C(=O)[C@H]1O[C@@H]1C(=O)OCc1ccccc1 (some centres undefined)
2630 M⁻¹ s⁻¹	34000 M⁻¹ s⁻¹	13300 M⁻¹ s⁻¹	8800 M⁻¹ s⁻¹	–	–	–	CCOC(=O)[C@@H]1O[C@H]1C(=O)N(CC(=O)O)NC(=O)[C@@H](NC(=O)[C@H](CCC(=O)O)NC(=O)[C@@H](NC(=O)OCc1ccccc1)[C@@H](C)CC)[C@@H](C)O
310 M⁻¹ s⁻¹	44 M⁻¹ s⁻¹	–	180 M⁻¹ s⁻¹	–	–	–	CC(C)[C@H](NC(=O)OCc1ccccc1)C(=O)NN(CC(=O)O)C(=O)[C@H]1O[C@@H]1CCc1ccccc1
1110 M⁻¹ s⁻¹	90 M⁻¹ s⁻¹	–	370 M⁻¹ s⁻¹	–	–	–	CC(C)[C@H](NC(=O)OCc1ccccc1)C(=O)NN(CC(=O)O)C(=O)[C@H]1O[C@@H]1C(=O)O
3650 M⁻¹ s⁻¹	350 M⁻¹ s⁻¹	–	1260 M⁻¹ s⁻¹	–	–	–	CCOC(=O)[C@H]1O[C@@H]1C(=O)N(CC(=O)O)NC(=O)[C@@H](NC(=O)OCc1ccccc1)C(C)C
